M4 ag – CHRM4 agonism in calcium assay; CHO-K1 hM4/Gqi5, Fluo-8 calcium fluorescence; vehicle 0%, full acetylcholine response 100%; activation, % at 3 µM; hit rate 0.14% among 360,000;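 active means activation above the run mean over all test wells plus 3 SD, cut at about 32% in these data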;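 further: peak over basal fluorescence ratio per well then scaled between controls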
Target sequence (P08173 whole entry, looked up): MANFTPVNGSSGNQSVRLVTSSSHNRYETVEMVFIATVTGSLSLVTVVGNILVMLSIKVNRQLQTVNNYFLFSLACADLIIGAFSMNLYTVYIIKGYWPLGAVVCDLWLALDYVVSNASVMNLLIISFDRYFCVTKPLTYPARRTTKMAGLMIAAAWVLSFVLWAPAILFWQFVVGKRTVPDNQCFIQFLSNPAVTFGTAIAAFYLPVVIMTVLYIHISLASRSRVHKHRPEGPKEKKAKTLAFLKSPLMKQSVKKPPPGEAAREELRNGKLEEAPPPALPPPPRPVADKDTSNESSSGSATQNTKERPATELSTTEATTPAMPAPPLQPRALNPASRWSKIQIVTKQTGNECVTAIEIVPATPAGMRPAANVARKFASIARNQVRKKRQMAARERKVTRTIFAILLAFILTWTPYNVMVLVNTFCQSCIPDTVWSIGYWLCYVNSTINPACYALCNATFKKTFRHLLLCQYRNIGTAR
CHRM5 agonist – agonists of human muscarinic M5 receptor (CHRM5) | P08912 | CHO-K1 hM5 cells, Fluo-8 calcium fluorescence; 0% DMSO wells, 100% maximal acetylcholine response | activation, % at 3 µM | hit rate 0.19% among 360,000 | AID 624037;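 active means activation above the run's mean over test compounds plus 3 SD, cut at about 23% in these data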;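 further: signal is peak over basal fluorescence ratio across the kinetic read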
M5 PAM – positive allosteric modulators of human muscarinic M5 receptor | P08912 | CHO-K1 hM5, Fluo-8 calcium, ACh EC20 PAM; 0% = ACh EC20, 100% = ACh EC100 | activation, % at 3 µM | hit rate 0.3% among 360,000 | AID 624038;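 active means activation above the run cutoff, the mean activation of all test compounds plus 3 SD, cut at about 18% in these data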
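Measured by: Fluo-8 calcium fluorescence; material: human M5 receptor in CHO-K1 cells; schedule: Post-acetylcholine fluorescence recording 140 s; benchmarks: low control EC20 acetylcholine (0%), high control EC100 acetylcholine (100%); read-out: Max/basal fluorescence ratio as % of EC20–EC100 ACh window; compound: single dose, 3 µM nominal final test concentration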
CHRM4 antagonist – CHRM4 antagonism in calcium assay; P08173; CHO-hM4 cells, ACh EC80, Fluo-8 calcium fluorescence; inhibition, % at 3 µM; hit rate 0.73% among 360,000;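 active means inhibition above its plate's cutoff, the mean inhibition of sample wells plus 3 SD, cut at about 27% in these data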
CHRM5 antagonist – CHRM5 antagonism in calcium assay; P08912; CHO-hM5 cells, Fluo-8 calcium fluorescence, ACh EC80; inhibition, % at 3 µM; hit rate 0.59% among 360,000;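 active means inhibition above a per-plate cutoff, the mean of that plate's test compounds plus 3 SD, cut at about 27% in these data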
M4 PAM – CHRM4 positive allosteric modulation | activation, % at 3 µM | hit rate 0.4% among 360,000 | AID 624126 | CHO-K1 hM4/Gqi5, Fluo-8 calcium fluorescence, ACh EC20; 0% = ACh EC20, 100% = maximal ACh | P08173;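 active means activation above its plate's cutoff, the mean activation of sample wells plus 3 SD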
Numbers stand for hits; – = inactive. Shown are actives, neighbours in structure and some others; about 1.9% of the full set was active somewhere.

SMILES	M4 ag	CHRM5 agonist	M5 PAM	CHRM4 antagonist	CHRM5 antagonist	M4 PAM
COc1ccc(C(C)NC(=O)Cc2ccc(Br)cc2)cc1 (stereo unspecified)	37	–	–	–	–	–
O=C(NCc1cccnc1)c1cccc(S(=O)(=O)N2CCCC2)c1	–	–	–	–	–	–
CC(=NNC(=O)c1ccncc1)c1ccc2ccccc2c1O	57	194	–	–	–	–
Cc1ccc(NS(=O)(=O)c2cc([N+](=O)[O-])ccc2NNC(=S)Nc2cc(C)ccc2C)c(C)c1	–	–	–	–	37	–
CCn1nc(C(=O)OCC(=O)c2ccc(F)cc2)c2ccccc2c1=O	–	–	–	–	–	28
O=C1N[C@@H](Cc2c[nH]c3ccccc23)COC(=O)[C@@H](Cc2ccc(F)cc2)C/C=C\C[C@H]1CC(=O)N(CCO)Cc1ccccc1	–	–	–	28	–	–
CCCCCCN1C2=NCCN2c2ccccc21	–	–	–	28.6	–	–
O=C(C(Cl)Cl)N1CC2CCC(CC2)C1	–	–	18	–	–	–
CN(C)C(C)(C)/C=C/C(O)(c1ccccc1)c1ccccc1	–	–	–	70	63	–
COc1ccc(C(=O)Nc2cc(=O)[nH]c3ncnn23)cc1	–	–	–	29	–	–
Cc1cccc(N2CCN(C(=O)CCC(=O)N3CCOc4ccc(Cl)cc43)CC2C)c1 (stereo unspecified)	–	–	–	–	–	–
Cc1ccc(C2(C)NC(=O)N(CC(=O)Nc3cc(S(=O)(=O)N(C)C)ccc3C)C2=O)cc1 (stereo unspecified)	–	–	–	–	–	–
Nn1c(SCC(=O)Nc2ccc(N3CCOCC3)cc2)nnc1C1CC1	–	–	–	–	–	–
CCN(CC(=O)NCc1ccc(F)cc1)C(=O)/C=C/c1ccco1	–	–	–	–	–	–
c1ccc(CCn2nnc3ccccc32)cc1	–	–	–	–	–	–
CCN1CCN(CCC(=O)Nc2ccc(Br)c(C)c2)CC1	–	–	20	–	–	–
O=C(/C(=C/c1ccc(Cl)cc1)c1nc2ccccc2[nH]1)c1cccs1	–	–	–	66	–	–
Cc1ccc(S(=O)(=O)N(C)c2ccc(OCC(=O)Nc3nc4ccccc4s3)cc2)cc1	–	–	–	–	31	–
CC(=O)C1=C(C)NC(SCC(=O)c2ccc(Cl)c(Cl)c2)=C(C#N)C1c1ccco1 (stereo unspecified)	–	–	–	–	–	–
Cc1cc(C(C)(C)C)ccc1OC(=O)C1=CC=CN2CCS(=O)(=O)N=C12	–	–	–	–	–	–
CCCCCOc1ccc(Br)cc1/C(C)=N/NC1=NCCN1	–	–	–	–	–	–
CCCCC1(CC(=O)OCC)C(=O)N(c2ccccc2)N(c2ccccc2)C1=O	–	–	–	–	–	–
CCc1cccc(C)c1NC(=O)CCCN1C(=O)CN(C)C1=O	–	–	–	–	–	–
COc1ccc(OC)c(CCNC(=O)c2ccc3c(c2)N(Cc2ccc(F)cc2)CCS3)c1	–	–	–	–	–	–
COc1ccc(-n2nc(C(=O)NCC(=O)Nc3cc(OC)c(OC)c(OC)c3)c3ccccc3c2=O)cc1OC	–	–	–	27	–	–
SMILES	M4 ag	CHRM5 agonist	M5 PAM	CHRM4 antagonist	CHRM5 antagonist	M4 PAM
O=C(Nc1cccc(Cl)c1)Nc1cc(S(=O)(=O)N2CCCCC2)ccc1Cl	–	–	–	–	29	–
Oc1ccc(N=Nc2ccc3c(c2)OCCO3)c2ncccc12	36.6	27.8	–	30.4	36.1	–
Cc1ccc(-n2ncc(C#N)c2/N=C/N2CCOCC2)cc1	–	–	–	–	–	21.6
CC1(C)C(=O)OC(c2ccccc2)C2(CCCC2)C1=O (stereo unspecified)	–	–	–	–	–	–
CC(C)n1nnnc1SCC(=O)N1CCOCC1	–	–	–	28.1	–	–
COc1ccccc1NC(=O)CSc1nnc(COc2ccc(Cl)cc2)o1	–	–	–	–	–	–
Cc1ccc(OCCNC(=O)C(=O)NCc2ccco2)cc1	–	–	–	27	–	–
C[C@H](NC(=O)c1ccccc1Cl)C(=O)Nc1ccccc1F	–	–	–	75	–	–

Screens deposited in PubChem by The Scripps Research Institute Molecular Screening Center.
